Bioassay records as filed in PubChem BioAssay.
Compounds with a hit are over-represented: about 2.6% of the library has one in this group of screens.
SMARCA2 act – increases SMARCA2 function in MMTV reporter cells | activation, % at 9.1 µM | 370,000 tested, 1% active | MG213 cells, MMTV-luciferase reporter, dexamethasone, overnight; in the data active = activation above about 7.8%
ARFGAP1 inh – rat ARFGAP1 inhibition. Arfgap1-stimulated ARF1 GTP hydrolysis, GDP FP detection. 360,000 tested, 0.26% active. inhibition, % at 16.5 µM. AID 651572. Q62848;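 active = inhibition above a per-plate limit, mean inhibition of low control wells plus 3 SD, cut at about 25% in these data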
Target sequence (Q62848 1-136 limits assumed): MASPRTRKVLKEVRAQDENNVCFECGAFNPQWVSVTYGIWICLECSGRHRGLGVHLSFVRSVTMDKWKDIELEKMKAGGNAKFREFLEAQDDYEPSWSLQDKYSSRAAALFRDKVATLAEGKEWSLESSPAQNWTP
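Assay system: Rat Arfgap1 GAP domain (His6, aa 1-136), purified enzyme | Buffer or medium: HEPES 25 mM pH 7.5, NaCl 150 mM, MgCl2, DTT | Schedule: GTP hydrolysis reaction 2 h at 25 °C | Signal: FP of antibody-bound GDP Alexa 633 tracer, ex 620/em 688 nm | Measure: Percent inhibition of Arfgap1-stimulated GTP hydrolysis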
esBAF inh – inhibitors of esBAF chromatin remodeling in mouse ES cells. Bmi1-luciferase knock-in reporter, 24 h; 100% = twice the neutral-well signal. AID 602393. 350,000 tested, 2% active. reporter increase, % at 12.5 µM; in the data active = activation above about 40%; inconclusive = no clear call, values can overlap the other calls;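 also: a rise in the Bmi1 reporter signal indicates esBAF inhibition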
ASAP1 GAP inh – ASAP1 ArfGAP inhibition | Q9ULH1 | 360,000 tested, 0.19% active | ASAP1-stimulated ARF1 GTP hydrolysis, GDP FP detection | inhibition, % at 16.5 µM; in the data active = inhibition above about 25%
Target sequence (Q9ULH1 325-724 limits assumed): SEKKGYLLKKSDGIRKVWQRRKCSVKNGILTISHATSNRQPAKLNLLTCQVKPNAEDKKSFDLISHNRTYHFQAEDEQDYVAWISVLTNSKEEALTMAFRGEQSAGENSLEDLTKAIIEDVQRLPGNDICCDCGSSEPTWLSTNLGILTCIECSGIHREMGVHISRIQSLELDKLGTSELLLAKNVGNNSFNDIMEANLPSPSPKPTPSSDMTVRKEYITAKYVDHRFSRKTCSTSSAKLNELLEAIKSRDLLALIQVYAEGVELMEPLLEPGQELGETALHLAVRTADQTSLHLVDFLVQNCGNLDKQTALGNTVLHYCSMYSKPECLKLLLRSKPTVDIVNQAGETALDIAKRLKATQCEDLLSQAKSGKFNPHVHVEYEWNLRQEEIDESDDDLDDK
SMARCA2 act conf – confirmation of SMARCA2 (BRM) function activators; MG213 cells, MMTV-luciferase with dexamethasone, luminescence, overnight; MG213 cells expressing E1A, Rb sequestered; DMSO wells 0%, reference activator 100%; 3,500 tested, 30% active; activation, % at 9.1 µM; shares compounds with SMARCA2 act;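 active = activation above its plate's cutoff, the mean activation of tested wells plus 3 SD, cut at about 7.9% in these data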
VP16 Luc act – GAL4-VP16 reporter activation counter-screen; HEK293 GAL4-VP16 pG5luc reporter, luciferase luminescence; scaled: DMSO wells 0%, SAHA wells 100%; 3,500 tested, 41% active; shares compounds with SMARCA2 act; activation, % at 9.1 µM;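 active = activation above the solvent-only control well mean plus 3 SD, averaged across control plates, cut at about 5.2% in these data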
Of the large screens only hits and unclear results are named; the others gave an inactive call (follow-up assays come after a bar, where shown).

CC(C)C(Cl)=NOC(=O)Nc1ccc(F)cc1	SMARCA2 act 43 (no result: esBAF inh) | SMARCA2 act conf inactive | VP16 Luc act inactive
COc1ccccc1Nc1nc(-c2cccs2)cs1	SMARCA2 act 8.4, esBAF inh 52 | SMARCA2 act conf inactive | VP16 Luc act 7.4
Cc1ccc(/C=C(\C#N)c2nc3ccccc3[nH]2)s1	SMARCA2 act 10, esBAF inh 98 | SMARCA2 act conf 19 | VP16 Luc act 11
O=C(/C=C/c1cccs1)c1ccc(NC(=O)c2cccc(Br)c2)cc1	none
COc1cccc(C2(c3cccc(OC)c3)CC2C(=O)Nc2cccc3ccccc23)c1 (stereo not drawn)	SMARCA2 act 9.6 | SMARCA2 act conf inactive | VP16 Luc act inactive
CCOc1ccc(NCc2cc3cc(OC)ccc3[nH]c2=O)cc1	none (no result: esBAF inh)
Cn1c(SCc2cccc(F)c2)nnc1-c1ccccn1	SMARCA2 act 9.9 | SMARCA2 act conf inactive | VP16 Luc act 6.3
CCN1CCN(Cc2nc3ccc([N+](=O)[O-])cc3c(=O)n2-c2ccc(OC)cc2OC)CC1	none (no result: esBAF inh)
OC(c1cccc(Cl)c1)c1ncc(-c2ccc3ccccc3c2)[nH]1 (stereo not drawn)	none
Cc1ccc(Nc2n[nH]c(C)c2[N+](=O)[O-])cc1	none (no result: esBAF inh)
Cc1csc(NC(=O)CN2C(=O)c3ccccc3C2=O)c1C(N)=O	SMARCA2 act 9.1 (no result: esBAF inh) | SMARCA2 act conf inactive | VP16 Luc act inactive
Cc1c(C(=O)OCC(=O)N2CC(C)OC(C)C2)oc2ccc(Br)cc12 (stereo not drawn)	none
c1ccc2[nH]c(-c3ccc4c(c3)OCO4)nc2c1	SMARCA2 act 8.1 (no result: esBAF inh) | SMARCA2 act conf 22 | VP16 Luc act 12
O=C(CC(Sc1ccc(Br)cc1)C(=O)O)c1ccc(F)cc1 (stereo not drawn)	SMARCA2 act 8.6 | SMARCA2 act conf inactive | VP16 Luc act inactive
Cc1ccc(OCC(=O)Nc2sc3c(c2C#N)CC(C)(C)NC3(C)C)cc1	none (no result: esBAF inh)
Cc1nc(Cl)c2c(n1)NC(=O)CO2	SMARCA2 act 12 (no result: esBAF inh) | SMARCA2 act conf inactive | VP16 Luc act inactive
CCC(C)c1ccc(OCCN2CCCC2)cc1 (stereo not drawn)	SMARCA2 act 9.2 | SMARCA2 act conf inactive | VP16 Luc act inactive
O=C1CN(c2ccccc2)C(=S)N1C(=O)c1ccc(Br)cc1	SMARCA2 act 8.8, esBAF inh inconclusive | SMARCA2 act conf inactive | VP16 Luc act 16
CCCC(=O)Nc1ccc2c(c1)C(=O)N(C)[C@H]1CC[C@H](CC(=O)O)O[C@H]1CO2	none (no result: SMARCA2 act, ARFGAP1 inh, ASAP1 GAP inh)
O=C(Nc1ccc2c(c1)OCO2)c1cccs1	SMARCA2 act 10.1, esBAF inh inconclusive | SMARCA2 act conf 11.7 | VP16 Luc act 9.6
Cc1nc(NC(=O)c2ccc3c(c2)OCO3)ccc1Br	SMARCA2 act 8.6 (no result: esBAF inh) | SMARCA2 act conf inactive | VP16 Luc act 14
CN1CCN(c2ccc(NC(=O)c3ccc(-c4ccc(Cl)cc4)o3)cc2)CC1	SMARCA2 act 9.1 | SMARCA2 act conf inactive | VP16 Luc act inactive
CC1(C)CC(=O)C=C(c2ccc(OC(F)(F)F)cc2)C1	none
C=CCNc1oc(-c2ccc(OCC)cc2)nc1C#N	none
O=C(c1cc([N+](=O)[O-])cc([N+](=O)[O-])c1)N(c1ccccn1)c1ccccn1	none (no result: esBAF inh)
CC(=O)Nc1ccc2nc(NC(=O)c3cccs3)sc2c1	SMARCA2 act 9.1 | SMARCA2 act conf 8.7 | VP16 Luc act 9.8
CO[C@H]1CN(C)C(=O)c2ccc(NC(=O)C3CC3)cc2OC[C@H](C)N(Cc2cncnc2)C[C@H]1C	none (no result: SMARCA2 act, ARFGAP1 inh, ASAP1 GAP inh)
COc1cc(NC(=O)CSc2cc(C)c3cc(C)cc(C)c3n2)c(C(=O)O)cc1OC	SMARCA2 act 8.4 | SMARCA2 act conf inactive | VP16 Luc act inactive
CN1CCN(c2ccc(NC(=O)c3sc4ccccc4c3Cl)cc2)CC1	SMARCA2 act 8.4 | SMARCA2 act conf inactive | VP16 Luc act inactive
C[C@@H]1CN([C@@H](C)CO)C(=O)c2cccc(NC(=O)c3cnccn3)c2O[C@@H]1CN(C)S(=O)(=O)c1ccc(Cl)cc1	none (no result: SMARCA2 act, ARFGAP1 inh, ASAP1 GAP inh)
Cc1cc(=O)oc2cc(NC(=O)c3cc4ccccc4o3)ccc12	none (no result: esBAF inh)
C=C(C)C(=O)Oc1ccc(N=Nc2ccc(C)cc2)ccc1=O	SMARCA2 act 19 | SMARCA2 act conf inactive | VP16 Luc act 9.1
CC(C)(C)c1ccc(C(=O)Nc2cccc(S(=O)(=O)NC3=NCCC3)c2)cc1	none
Cc1csc2nc(CSc3nc4ccccc4o3)cn12	SMARCA2 act 8.9, esBAF inh 44 | SMARCA2 act conf inactive | VP16 Luc act inactive
OCC1OC(n2cnc3c(/C=C(\O)c4ccccc4)ncnc32)C(O)C1O (stereo not drawn)	SMARCA2 act 8.9 (no result: esBAF inh) | SMARCA2 act conf inactive | VP16 Luc act inactive
Cc1ccccc1C(=O)N1CCN(c2ccc(NC(=O)c3ccc([N+](=O)[O-])o3)cc2)CC1	SMARCA2 act 12.8 | SMARCA2 act conf inactive | VP16 Luc act inactive
CN(C)CCNC(=O)c1cccc(-c2cc(NC=O)c3ncc(-c4cccc(C(F)(F)F)c4)n3c2)c1	SMARCA2 act 34 | SMARCA2 act conf 29 | VP16 Luc act inactive
Cc1noc(C(=O)Nc2ccc(F)cc2F)c1Cl	none
Cc1ccc(-c2csc(NC(=O)CSc3nc4ccccc4c(=O)n3CCCN(C)C)n2)cc1	SMARCA2 act 10.0 (no result: esBAF inh) | SMARCA2 act conf inactive | VP16 Luc act inactive
CCNC(=O)C[C@H]1CC[C@@H](NC(=O)C2CC2)[C@@H](CO)O1	none (no result: SMARCA2 act, ARFGAP1 inh, ASAP1 GAP inh)
CO[C@@H]1CN(C)C(=O)c2cccc(C#N)c2OC[C@H]2O[C@@H](CC[C@H]2OC)CCN(C)C(=O)[C@H]1C	none (no result: SMARCA2 act, ARFGAP1 inh, ASAP1 GAP inh)
CN(C)C(=S)Nc1ccc2c(c1)OCO2	none (no result: esBAF inh)
CCCN1CCN(C(=O)Cn2ncc3c([nH]c4ccc(C)cc43)c2=O)CC1	none
COc1cc(Cl)c(CNC[C@H]2O[C@@H](n3ccc(=O)[nH]c3=O)[C@H](O)[C@@H]2O)c(Cl)c1O	SMARCA2 act 10 | SMARCA2 act conf inactive | VP16 Luc act inactive
Cc1ccc(S(=O)(=O)N(C)C[C@H]2OCCCC[C@@H](C)Oc3ccc(NS(=O)(=O)c4cn(C)cn4)cc3C(=O)N([C@@H](C)CO)C[C@@H]2C)cc1	none (no result: SMARCA2 act, ARFGAP1 inh, ASAP1 GAP inh)
CO[C@H]1CN(C)C(=O)c2cc(NS(C)(=O)=O)ccc2OC[C@@H](C)N(C(=O)C2CCC2)C[C@@H]1C	none (no result: SMARCA2 act, ARFGAP1 inh, ASAP1 GAP inh)
COc1ccc(Nc2nc(N)nc(CSc3nccn3C)n2)cc1	SMARCA2 act 8.7 (no result: esBAF inh) | SMARCA2 act conf inactive | VP16 Luc act 8.2
COc1ccc2c(c1)CCc1c(C(=O)NCc3cccnc3)noc1-2	SMARCA2 act 10 | SMARCA2 act conf inactive | VP16 Luc act 6.4
